Data reported in ChEMBL document CHEMBL4265915, “b-Annulated 1,4-dihydropyridines as Notch inhibitors” (Bioorg Med Chem Lett, 2018).

Assays:
HCT-116 [1] = assay: Antiproliferative activity against human HCT116 cells after 72 hrs by SYBR green dye based fluorescence assay; format: functional, cell-based; conditions: for IC50: HCT-116, 72 h
Outline: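 HCT-116 colon cancer cells were incubated for 72 h with a concentration series of test agent, with a vehicle-treated control. Proliferation was measured, and the IC50 was derived from the dose-response curve.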

[2] = biological target: T1, Neurogenic locus notch homolog protein 1 (Homo sapiens, UniProt P46531); assay: Potency index, ratio of FLI-06 IC50 to compound IC50 for inhibition of Notch1 deltaE mutant (unknown origin)
Target sequence in this assay (P46531 whole entry): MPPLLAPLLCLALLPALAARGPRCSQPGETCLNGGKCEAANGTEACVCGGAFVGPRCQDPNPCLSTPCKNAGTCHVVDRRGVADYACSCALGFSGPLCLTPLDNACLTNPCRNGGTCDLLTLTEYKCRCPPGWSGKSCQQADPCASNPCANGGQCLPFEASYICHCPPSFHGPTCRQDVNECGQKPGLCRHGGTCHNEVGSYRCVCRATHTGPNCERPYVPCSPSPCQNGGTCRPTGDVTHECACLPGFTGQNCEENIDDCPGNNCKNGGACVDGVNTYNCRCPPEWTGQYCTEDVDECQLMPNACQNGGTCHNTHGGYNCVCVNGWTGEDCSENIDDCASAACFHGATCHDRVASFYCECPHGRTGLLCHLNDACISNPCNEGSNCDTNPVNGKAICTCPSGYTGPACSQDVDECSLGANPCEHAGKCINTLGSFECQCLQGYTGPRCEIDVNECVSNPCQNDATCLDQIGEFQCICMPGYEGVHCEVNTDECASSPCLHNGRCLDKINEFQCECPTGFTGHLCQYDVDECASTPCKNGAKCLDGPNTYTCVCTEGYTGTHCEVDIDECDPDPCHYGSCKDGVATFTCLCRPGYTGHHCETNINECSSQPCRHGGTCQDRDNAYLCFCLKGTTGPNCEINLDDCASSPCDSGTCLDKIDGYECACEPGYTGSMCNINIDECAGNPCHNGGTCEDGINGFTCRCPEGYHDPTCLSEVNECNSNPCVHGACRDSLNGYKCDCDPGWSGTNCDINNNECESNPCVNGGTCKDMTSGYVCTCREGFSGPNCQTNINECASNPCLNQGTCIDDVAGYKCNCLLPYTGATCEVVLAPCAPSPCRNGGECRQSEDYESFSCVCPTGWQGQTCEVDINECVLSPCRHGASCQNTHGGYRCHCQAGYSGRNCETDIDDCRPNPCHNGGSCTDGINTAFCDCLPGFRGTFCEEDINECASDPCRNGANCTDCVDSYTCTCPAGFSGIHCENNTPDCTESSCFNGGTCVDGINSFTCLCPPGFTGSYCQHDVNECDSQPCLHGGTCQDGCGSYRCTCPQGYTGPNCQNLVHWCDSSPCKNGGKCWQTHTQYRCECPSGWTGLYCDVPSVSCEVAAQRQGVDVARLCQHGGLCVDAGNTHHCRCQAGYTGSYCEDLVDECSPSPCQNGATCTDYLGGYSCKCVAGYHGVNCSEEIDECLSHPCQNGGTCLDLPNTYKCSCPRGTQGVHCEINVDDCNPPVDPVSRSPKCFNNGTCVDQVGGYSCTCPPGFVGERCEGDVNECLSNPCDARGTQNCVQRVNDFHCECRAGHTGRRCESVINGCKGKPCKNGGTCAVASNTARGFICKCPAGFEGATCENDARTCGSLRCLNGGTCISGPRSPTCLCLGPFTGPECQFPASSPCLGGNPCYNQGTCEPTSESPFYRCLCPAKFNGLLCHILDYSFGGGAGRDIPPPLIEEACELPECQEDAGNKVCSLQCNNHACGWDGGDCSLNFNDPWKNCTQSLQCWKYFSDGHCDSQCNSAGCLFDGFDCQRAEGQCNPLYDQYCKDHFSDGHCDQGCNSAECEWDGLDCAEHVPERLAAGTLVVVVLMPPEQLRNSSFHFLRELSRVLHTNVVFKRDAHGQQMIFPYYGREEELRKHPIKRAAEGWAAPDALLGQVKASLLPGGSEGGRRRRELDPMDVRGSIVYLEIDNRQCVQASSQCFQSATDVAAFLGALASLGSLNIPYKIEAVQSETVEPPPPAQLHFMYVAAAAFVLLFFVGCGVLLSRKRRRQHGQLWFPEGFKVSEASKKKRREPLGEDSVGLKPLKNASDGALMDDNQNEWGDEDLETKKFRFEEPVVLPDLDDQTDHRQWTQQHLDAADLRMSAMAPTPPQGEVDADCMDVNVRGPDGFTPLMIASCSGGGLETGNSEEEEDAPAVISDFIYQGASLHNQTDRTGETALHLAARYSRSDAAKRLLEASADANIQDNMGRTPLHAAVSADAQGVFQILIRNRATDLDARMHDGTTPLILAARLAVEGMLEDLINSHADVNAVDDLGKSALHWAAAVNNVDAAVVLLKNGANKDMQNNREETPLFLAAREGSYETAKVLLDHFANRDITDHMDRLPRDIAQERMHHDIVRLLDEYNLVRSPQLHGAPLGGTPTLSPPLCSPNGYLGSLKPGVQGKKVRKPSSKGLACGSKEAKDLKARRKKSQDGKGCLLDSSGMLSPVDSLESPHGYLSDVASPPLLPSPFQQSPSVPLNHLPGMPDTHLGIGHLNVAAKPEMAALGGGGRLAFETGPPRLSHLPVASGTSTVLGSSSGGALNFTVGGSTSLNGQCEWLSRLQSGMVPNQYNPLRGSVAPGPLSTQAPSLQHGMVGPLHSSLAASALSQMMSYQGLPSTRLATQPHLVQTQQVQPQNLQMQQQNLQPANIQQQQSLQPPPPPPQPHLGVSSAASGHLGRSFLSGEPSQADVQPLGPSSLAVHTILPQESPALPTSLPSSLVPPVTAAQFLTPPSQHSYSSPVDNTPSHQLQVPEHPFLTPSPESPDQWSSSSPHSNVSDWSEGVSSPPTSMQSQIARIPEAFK

HCT-116 [3] = assay: Potency index, ratio of DAPM IC50 to compound IC50 for antiproliferative activity against human HCT116 cells; format: functional
[4] = biological target: T1, Neurogenic locus notch homolog protein 1; assay: Inhibition of Notch1 deltaE mutant (unknown origin) expressed in HEK293 cells after 16 hrs by […] luciferase reporter gene assay; format: cell-based
Target sequence in this assay (P46531 19-2555 limits assumed): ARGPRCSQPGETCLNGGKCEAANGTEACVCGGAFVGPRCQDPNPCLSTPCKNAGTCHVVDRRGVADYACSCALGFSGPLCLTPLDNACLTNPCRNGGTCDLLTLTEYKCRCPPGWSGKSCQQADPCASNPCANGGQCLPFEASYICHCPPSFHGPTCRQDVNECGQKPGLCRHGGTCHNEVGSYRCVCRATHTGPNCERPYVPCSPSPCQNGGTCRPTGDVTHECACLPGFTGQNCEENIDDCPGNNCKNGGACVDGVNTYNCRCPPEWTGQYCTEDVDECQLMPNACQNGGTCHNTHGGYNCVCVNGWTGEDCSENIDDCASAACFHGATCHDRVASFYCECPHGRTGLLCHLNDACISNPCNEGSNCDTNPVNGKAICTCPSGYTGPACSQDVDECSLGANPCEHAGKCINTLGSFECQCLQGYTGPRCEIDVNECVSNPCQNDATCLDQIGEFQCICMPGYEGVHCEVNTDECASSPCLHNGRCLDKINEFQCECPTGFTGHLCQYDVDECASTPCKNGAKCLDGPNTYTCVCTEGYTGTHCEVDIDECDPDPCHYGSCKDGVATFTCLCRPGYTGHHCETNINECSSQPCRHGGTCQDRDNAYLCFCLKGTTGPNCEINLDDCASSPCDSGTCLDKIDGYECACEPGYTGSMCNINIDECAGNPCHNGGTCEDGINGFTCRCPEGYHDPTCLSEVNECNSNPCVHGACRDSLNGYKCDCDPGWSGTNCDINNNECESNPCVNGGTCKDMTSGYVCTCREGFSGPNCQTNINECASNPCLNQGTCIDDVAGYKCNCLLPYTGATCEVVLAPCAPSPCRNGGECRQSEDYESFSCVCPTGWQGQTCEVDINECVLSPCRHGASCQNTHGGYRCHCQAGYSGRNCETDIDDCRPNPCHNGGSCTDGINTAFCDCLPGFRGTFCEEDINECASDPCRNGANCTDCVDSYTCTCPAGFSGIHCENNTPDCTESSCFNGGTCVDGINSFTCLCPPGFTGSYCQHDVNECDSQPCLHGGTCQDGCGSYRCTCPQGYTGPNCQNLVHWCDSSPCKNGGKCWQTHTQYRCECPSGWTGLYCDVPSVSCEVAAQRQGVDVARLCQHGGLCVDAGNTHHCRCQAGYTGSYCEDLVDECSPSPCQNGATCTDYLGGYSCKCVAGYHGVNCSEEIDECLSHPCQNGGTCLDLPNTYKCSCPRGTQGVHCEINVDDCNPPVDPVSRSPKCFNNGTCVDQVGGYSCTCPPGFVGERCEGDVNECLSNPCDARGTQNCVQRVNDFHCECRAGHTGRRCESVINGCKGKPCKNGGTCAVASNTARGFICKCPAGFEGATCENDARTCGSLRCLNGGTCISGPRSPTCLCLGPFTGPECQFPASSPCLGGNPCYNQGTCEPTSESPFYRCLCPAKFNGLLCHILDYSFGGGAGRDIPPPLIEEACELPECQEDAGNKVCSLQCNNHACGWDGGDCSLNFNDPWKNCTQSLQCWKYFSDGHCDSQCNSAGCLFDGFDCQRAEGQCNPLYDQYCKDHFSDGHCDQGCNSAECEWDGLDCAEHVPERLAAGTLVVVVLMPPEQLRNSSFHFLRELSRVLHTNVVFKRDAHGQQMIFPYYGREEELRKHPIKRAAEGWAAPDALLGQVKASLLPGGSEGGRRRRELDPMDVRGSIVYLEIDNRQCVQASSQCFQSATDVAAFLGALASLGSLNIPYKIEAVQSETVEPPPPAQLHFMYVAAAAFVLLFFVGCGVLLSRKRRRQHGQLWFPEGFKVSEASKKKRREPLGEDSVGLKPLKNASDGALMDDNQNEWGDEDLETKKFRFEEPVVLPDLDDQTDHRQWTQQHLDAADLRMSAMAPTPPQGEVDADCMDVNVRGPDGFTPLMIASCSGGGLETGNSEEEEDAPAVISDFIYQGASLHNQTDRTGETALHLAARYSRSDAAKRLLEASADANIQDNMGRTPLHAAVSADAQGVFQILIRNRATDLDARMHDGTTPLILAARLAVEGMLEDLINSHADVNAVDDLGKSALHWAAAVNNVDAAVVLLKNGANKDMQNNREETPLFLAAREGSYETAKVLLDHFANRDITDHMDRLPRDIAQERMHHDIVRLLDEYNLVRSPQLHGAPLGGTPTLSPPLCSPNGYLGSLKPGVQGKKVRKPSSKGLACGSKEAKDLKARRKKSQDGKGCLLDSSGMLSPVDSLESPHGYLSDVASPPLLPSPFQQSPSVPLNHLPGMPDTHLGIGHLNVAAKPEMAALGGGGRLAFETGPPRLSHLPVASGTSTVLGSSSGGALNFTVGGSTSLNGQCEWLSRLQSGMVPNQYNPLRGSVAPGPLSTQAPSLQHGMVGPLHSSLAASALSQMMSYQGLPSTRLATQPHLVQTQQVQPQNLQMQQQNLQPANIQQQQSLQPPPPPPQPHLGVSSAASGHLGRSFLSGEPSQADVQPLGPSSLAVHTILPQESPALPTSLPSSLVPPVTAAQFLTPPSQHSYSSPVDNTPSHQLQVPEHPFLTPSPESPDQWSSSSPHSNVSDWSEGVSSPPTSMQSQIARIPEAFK

Row | SMILES | IC50 [4] [µM] | also measured
1 | COC(=O)[C@@H](NC(=O)[C@H](C)NC(=O)Cc1cc(F)cc(F)c1)c1ccccc1 |  | Activity (HCT-116 [1]): Dose-dependent effect; IC50 (HCT-116 [1]): 12 µM
2 | CC1=C(C(=O)OC23CC4CC(CC(C4)C2)C3)C(c2cccc(Br)c2)C2=C(CC(C)(C)CC2=O)N1 (configuration not stated) | > 10 | 
3 | CC1=C(C(=O)OC2CCCCC2)C(c2cccc(C(F)(F)F)c2)C2=C(CC(C)(C)CC2=O)N1 (configuration not stated) | 14.7 | 
4 | CC1=C(C(=O)OC2CCCCC2)C(c2cccc(Br)c2)C2=C(CC(C)(C)CC2=O)N1 (configuration not stated) | 4.15 | 
5 | CC1=C(C(=O)OC2CCCCC2)C(c2cccc(C#N)c2)C2=C(CC(C)(C)CC2=O)N1 (configuration not stated) | 43.2 | 
6 | CC1=C(C(=O)O[C@H](CC#N)c2ccccc2)C(c2cccc(Br)c2)C2=C(CC(C)(C)CC2=O)N1 (some centres not stated) | > 10 | 
7 | CC1=C(C(=O)OC2CCCCC2)C(c2ccc3c(c2)OCCO3)C2=C(CC(C)(C)CC2=O)N1 (configuration not stated) | 12.3 | 
8 | CC1=C(C(=O)OCc2ccc(C(C)(C)C)cc2)C(c2cccc(Br)c2)C2=C(CC(C)(C)CC2=O)N1 (configuration not stated) | 4.27 | 
9 | CC1=C(C(=O)OC2CCN(C(=O)OC(C)(C)C)CC2)C(c2cccc(Br)c2)C2=C(CC(C)(C)CC2=O)N1 (configuration not stated) | > 10 | 
10 | CC1=C(C(=O)OCC2CCN(C(=O)OC(C)(C)C)CC2)C(c2cccc([N+](=O)[O-])c2)C2=C(CC(C)(C)CC2=O)N1 (configuration not stated) | > 10 | 
11 | CC1=C(C(=O)OCCC2CCN(C(=O)OC(C)(C)C)CC2)C(c2cccc(Br)c2)C2=C(CC(C)(C)CC2=O)N1 (configuration not stated) | 2.95 | 
12 | CC1=C(C(=O)OCC2CCN(C(=O)OC(C)(C)C)CC2)C(c2ccc(-c3ccccc3)cc2)C2=C(CC(C)(C)CC2=O)N1 (configuration not stated) | > 10 | 
13 | CC1=C(C(=O)OCC2CCN(C(=O)OC(C)(C)C)CC2)C(c2ccc(Br)cc2F)C2=C(CC(C)(C)CC2=O)N1 (configuration not stated) | > 10 | 
14 | CC1=C(C(=O)OCC2CCN(C(=O)OC(C)(C)C)CC2)C(c2cccc(C(C)C)c2)C2=C(CC(C)(C)CC2=O)N1 (configuration not stated) | 3.32 | 

Further compounds by falling IC50 [4], results first:

Row | IC50 [4] [µM] | SMILES | also measured
15 | 2.59 | CC1=C(C(=O)OCC2CCN(C(=O)OC(C)(C)C)CC2)[C@@H](c2cccc(Br)c2)C2=C(CC(C)(C)CC2=O)N1 | 
16 | 2.51 | CC1=C(C(=O)OC2CCCCC2)C(c2ccc([N+](=O)[O-])cc2)C2=C(CC(C)(C)CC2=O)N1 (configuration not stated) | Activity (HCT-116 [1]): Dose-dependent effect; IC50 (HCT-116 [1]): 1.8 µM
17 | 1.52 | CC1=C(C(=O)OCC2CCN(C(=O)OC(C)(C)C)CC2)C(c2ccc3c(c2)OCCO3)C2=C(CC(C)(C)CC2=O)N1 (configuration not stated) | 
18 | 0.86 | CC1=C(C(=O)OCc2cnccn2)C(c2cccc(Br)c2)C2=C(CC(C)(C)CC2=O)N1 (configuration not stated) | 
19 | 0.77 | CC1=C(C(=O)OCC2CCN(C(=O)OC(C)(C)C)CC2)C(c2cccc(-c3ccc4[nH]ccc4c3)c2)C2=C(CC(C)(C)CC2=O)N1 (configuration not stated) | 
20 | 0.76 | CC1=C(C(=O)OCC2CCN(C(=O)OC(C)(C)C)CC2)C(c2cccc(C(F)(F)F)c2)C2=C(CC(C)(C)CC2=O)N1 (configuration not stated) | 
21 | 0.64 | CC1=C(C(=O)OCC2CCN(C(=O)OC(C)(C)C)CC2)C(c2cc(Cl)cc(Cl)c2)C2=C(CC(C)(C)CC2=O)N1 (configuration not stated) | 
22 | 0.36 | CC1=C(C(=O)OCC2CCN(C(=O)OC(C)(C)C)CC2)C(c2cccc(Br)c2)C2=C(CC(C)(C)CC2=O)N1 (configuration not stated) | 
23 | 0.33 | CC1=C(C(=O)OCC2CCN(C(=O)OC(C)(C)C)CC2)C(c2ccc3ccccc3n2)C2=C(CC(C)(C)CC2=O)N1 (configuration not stated) | 
24 | 0.22 | CC1=C(C(=O)OCC2CCN(C(=O)OC(C)(C)C)CC2)C(c2cccc(C#N)c2)C2=C(CC(C)(C)CC2=O)N1 (configuration not stated) | 
25 | 0.13 | CC1=C(C(=O)OCC2CCN(C(=O)OC(C)(C)C)CC2)[C@H](c2cccc(Br)c2)C2=C(CC(C)(C)CC2=O)N1 | Activity (HCT-116 [1]): Dose-dependent effect; IC50 (HCT-116 [1]): 0.22 µM; Ratio IC50 [2]: 20; Ratio IC50 (HCT-116 [3]): 55
